Measurements taken from ChEMBL document CHEMBL1145604, “Fragment-based discovery of hepatitis C virus NS5b RNA polymerase inhibitors” (Bioorg Med Chem Lett, 2008).

Legend:
[1] = Inhibition of HCV NS5b RNA polymerase assessed as [3H]UTP incorporation into RNA; design: species or system Hepacivirus hominis
Method in brief: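 NS5B570n-BK (200 nM) with poly-A:oligo U₁₆ template:primer (8.4 µg/mL), 2.1 µCi tritiated UTP, 1 µM ATP, CTP, GTP in 40 mM Tris-HCl pH 8.0, NaCl, 4 mM DTT, 4 mM MgCl₂; compound serially diluted in DMSO. 2 h at 30 °C, TCA stop, filtration, scintillation counting. IC50 from duplicate means.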

[2] = Binding affinity to HCV NS5b RNA polymerase by SPR assay; design: species or system Hepacivirus hominis
Hepatitis C virus = test: Antiviral activity against Hepatitis C virus by replicon assay; assay type: functional, organism-based, Hepacivirus hominis

Row | Structure (SMILES) | IC50 [1] [nM] | Kd [2] [nM] | EC50 (Hepatitis C virus) [µM]
1 | C[C@@H]1C[C@H](C)CN(C(=O)c2cc(Br)ccc2NC(=O)CCC(=O)c2cccs2)C1 | 440 | 970 | 4.3
2 | C[C@@H]1C[C@H](C)CN(C(=O)c2cc(Br)ccc2NC(=O)CNC(=O)c2cccnc2)C1 | 430 | 570 | 5.7
3 | Cc1cc(CNC(=O)Nc2ccc(Br)cc2C(=O)N2C[C@H](C)C[C@H](C)C2)nn1C | 170 | 370 | 4.6
4 | C[C@@H]1C[C@H](C)CN(C(=O)c2cc(Br)ccc2NC(=O)CCC(=O)c2ccccn2)C1 | 540 | 1850 | 
5 | CC(C)NC(=O)c1cc(Br)ccc1NC(=O)CCC(=O)O | > 500000 |  | 
6 | Cc1cnc(CNC(=O)Nc2ccc(Br)cc2C(=O)N2C[C@H](C)C[C@H](C)C2)cn1 | 360 | 350 | 6.9
7 | C[C@@H]1C[C@H](C)CN(C(=O)c2cc(Br)ccc2NC(=O)[C@@H]2C[C@@H](O)CN2C(=O)c2ccco2)C1 | 1030 | 150 | 3.7
8 | C[C@@H]1C[C@H](C)CN(C(=O)c2cc(Br)ccc2NC(=O)CCCC(=O)O)C1 | 9000 |  | 
9 | C[C@@H]1C[C@H](C)CN(C(=O)c2cc(Br)ccc2NC(=O)CNC(=O)c2ccccc2)C1 | 130 | 540 | 5.5
10 | C[C@@H]1C[C@H](C)CN(C(=O)c2cc(Br)ccc2NC(=O)CNC(=O)c2ccco2)C1 | 250 | 1020 | 8.7
11 | C[C@@H]1C[C@H](C)CN(C(=O)c2cc(Br)ccc2NC(=O)NCc2ccc(N(C)C)cc2)C1 | 1000 | 800 | 4.9
12 | C[C@@H]1C[C@H](C)CN(C(=O)c2cc(Br)ccc2NC(=O)NCC(=O)N(C)C)C1 | 600 | 460 | 5.6
13 | O=C(O)CCC(=O)Nc1ccc(Br)cc1C(=O)NCC1CCCCC1 | > 500000 |  | 
14 | C[C@@H]1C[C@H](C)CN(C(=O)c2cc(Br)ccc2NC(=O)CCC(=O)c2cccnc2)C1 | 590 | 1040 | 7.9
15 | C[C@@H]1C[C@H](C)CN(C(=O)c2cc(Br)ccc2NC(=O)CCC(=O)N(C)C)C1 | 400 | 300 | 6.1
16 | C[C@@H]1C[C@H](C)CN(C(=O)c2cc(Br)ccc2NC(=O)[C@@H]2CCCN2C(=O)c2cccnc2)C1 | 350 | 1280 | 12.9

Continued, values first:

Row | IC50 [1] [nM] | Kd [2] [nM] | EC50 (Hepatitis C virus) [µM] | Structure (SMILES)
17 | 11000 | 1700 |  | CC(=O)Nc1ccc(Br)cc1C(=O)N1C[C@H](C)C[C@H](C)C1
18 | 132000 | 210000 |  | Nc1ccc(Br)cc1C(=O)N1CCc2ccccc2C1
19 | 250 |  | 7.4 | C[C@@H]1C[C@H](C)CN(C(=O)c2cc(Br)ccc2NC(=O)CCC(=O)N2CCOCC2)C1
20 | 533000 |  |  | O=C(O)CCC(=O)Nc1ccc(Br)cc1C(=O)N1CCSCC1
21 | > 500000 |  |  | Nc1ccc(Br)cc1C(=O)NCc1ccccc1
22 | 7500 |  |  | C[C@@H]1C[C@H](C)CN(C(=O)c2cc(Br)ccc2NS(C)(=O)=O)C1
23 | 190000 | 36000 |  | C[C@@H]1CN(C(=O)c2cc(Br)ccc2N)C[C@H](C)O1
24 | > 500000 |  |  | Nc1ccc(Br)cc1C(=O)N1CCCC1
25 | 4300 | 9400 |  | C[C@@H]1C[C@H](C)CN(C(=O)c2cc(Br)ccc2NC(=O)CCC(N)=O)C1
26 | > 500000 |  |  | Nc1ccc(Br)cc1C(=O)N1CCCCC1
27 | 17000 |  |  | C[C@@H]1C[C@H](C)CN(C(=O)c2cc(Br)ccc2N)C1
28 | 1000 |  | 22.8 | C[C@@H]1C[C@H](C)CN(C(=O)c2cc(Br)ccc2NC(=O)CCC(=O)O)C1
29 | 2100 |  |  | COC(=O)CCC(=O)Nc1ccc(Br)cc1C(=O)N1C[C@H](C)C[C@H](C)C1
30 | > 500000 |  |  | Nc1ccc(Br)cc1C(=O)N1CCOCC1
31 | 170000 | 192000 |  | CC1CCCN(C(=O)c2cc(Br)ccc2N)C1 (stereo not given)
32 | 11000 |  |  | C[C@@H]1C[C@H](C)CN(C(=O)c2cc(Br)ccc2NC(=O)CC(=O)N(C)C)C1
33 | 178000 |  |  | Nc1ccc(Br)cc1C(=O)Nc1ccccc1Cl
